Data on five molecules can be found in ChEMBL document CHEMBL1949561, “Synthesis and triplex-forming ability of oligonucleotides bearing 1-substituted 1H-1,2,3-triazole nucleobases” (Bioorg Med Chem, 2011).

SMILES strings stand for the structures. Some results are limits rather than exact numbers.

By ΔTm is commonly meant the shift of the melting midpoint relative to a reference.

What all share (format): nucleic-acid assay
The test system of assay [1] is Nucleic Acid. As to the kind of experiment: Binding affinity to5'-GCTAAAAAGACAGAGAGATCG-3'/5'- CGATCTCTCTGTCTTTTTAGC-3' double stranded DNA assessed as melting temperature at 1.5 uM in sodium phosphate buffer at pH 7 by UV spectrophotometric analysis. The method in brief: (§1)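 UV melting of triplexes between each modified TFO and the 21-bp duplex target, in 7 mM sodium phosphate buffer (pH 7.0), 140 mM KCl and 10 mM MgCl₂. Each oligonucleotide at 1.5 µM final. Absorbance followed at 260 nm from 5 °C to 85 °C, scanned at 0.5 °C/min, to give Tm.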

Assay [2] concerns Nucleic Acid. As to the kind of experiment: Binding affinity to 5'-GCTAAAAAGATAGAGAGATCG-3'/5'- CGATCTCTCTATCTTTTTAGC-3' double stranded DNA assessed as melting temperature at 1.5 uM in sodium phosphate buffer at pH 7 by UV spectrophotometric analysis. The method in brief:
as §1

Assay [3] concerns Nucleic Acid. Description: Binding affinity to 5'-GCTAAAAAGAGAGAGAGATCG-3'/5'- CGATCTCTCTCTCTTTTTAGC-3' double stranded DNA assessed as melting temperature at 1.5 uM in sodium phosphate buffer at pH 7 by UV spectrophotometric analysis. In short, it runs like this:
as §1

In assay [4] the test system is Nucleic Acid. Description: Binding affinity to 5'-GCTAAAAAGAAAGAGAGATCG-3'/5'- CGATCTCTCTTTCTTTTTAGC-3' double stranded DNA assessed as melting temperature at 1.5 uM in sodium phosphate buffer at pH 7 by UV spectrophotometric analysis. The method in brief: as §1
In assay [5] the test system is Nucleic Acid. Description: Binding affinity to 5'-GCTAAAAAGACAGAGAGATCG-3'/5'- CGATCTCTCTGTCTTTTTAGC-3' double stranded DNA assessed as melting temperature at 1.9 uM in sodium cacodylate buffer at pH 6.8 by UV spectrophotometric analysis. In short, it runs like this: (§2)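 Each oligonucleotide at 1.9 µM final. Absorbance at 260 nm recorded from 5 °C to 85 °C at 0.5 °C/min; Tm taken from the melting profile.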

For assay [6], the system named is Nucleic Acid. Description: Binding affinity to 5'-GCTAAAAAGATAGAGAGATCG-3'/5'- CGATCTCTCTATCTTTTTAGC-3' double stranded DNA assessed as melting temperature at 1.9 uM in sodium cacodylate buffer at pH 6.8 by UV spectrophotometric analysis. In short, it runs like this:
as §2

Assay [7] concerns Nucleic Acid. As to the kind of experiment: Binding affinity to 5'-GCTAAAAAGAGAGAGAGATCG-3'/5'- CGATCTCTCTCTCTTTTTAGC-3' double stranded DNA assessed as melting temperature at 1.9 uM in sodium cacodylate buffer at pH 6.8 by UV spectrophotometric analysis. The method in brief:
as §2

Assay [8] has as its system Nucleic Acid. As to the kind of experiment: Binding affinity to 5'-GCTAAAAAGAAAGAGAGATCG-3'/5'- CGATCTCTCTTTCTTTTTAGC-3' double stranded DNA assessed as melting temperature at 1.9 uM in sodium cacodylate buffer at pH 6.8 by UV spectrophotometric analysis. The method in brief: as §2
Assay [9] deals with Nucleic Acid. Description: Binding affinity to 5'-GCTAAAAAGACAGAGAGATCG-3'/5'- CGATCTCTCTGTCTTTTTAGC-3' double stranded DNA assessed as change in melting temperature at 1.5 uM in sodium phosphate buffer at pH 7 by UV spectrophotometric analysis.

With `Cc1cn([C@H]2C[C@H](OP(=O)(O)OC[C@H]3O[C@@H](n4cc(C)c(=O)[nH]c4=O)C[C@@H]3OP(=O)(O)OC[C@H]3O[C@@H](n4cc(C)c(N)nc4=O)C[C@@H]3OP(=O)(O)OC[C@H]3O[C@@H](n4cc(C)c(=O)[nH]c4=O)C[C@@H]3OP(=O)(O)OC[C@H]3O[C@@H](n4cc(C)c(N)nc4=O)C[C@@H]3OP(=O)(O)OC[C@H]3O[C@@H](n4cc(C)c(=O)[nH]c4=O)C[C@@H]3OP(=O)(O)OC[C@H]3O[C@@H](c4cn(-c5ccc(NC(N)=O)cc5)nn4)C[C@@H]3OP(=O)(O)OC[C@H]3O[C@@H](n4cc(C)c(=O)[nH]c4=O)C[C@@H]3OP(=O)(O)OC[C@H]3O[C@@H](n4cc(C)c(N)nc4=O)C[C@@H]3OP(=O)(O)OC[C@H]3O[C@@H](n4cc(C)c(=O)[nH]c4=O)C[C@@H]3OP(=O)(O)OC[C@H]3O[C@@H](n4cc(C)c(=O)[nH]c4=O)C[C@@H]3OP(=O)(O)OC[C@H]3O[C@@H](n4cc(C)c(=O)[nH]c4=O)C[C@@H]3OP(=O)(O)OC[C@H]3O[C@@H](n4cc(C)c(=O)[nH]c4=O)C[C@@H]3OP(=O)(O)OC[C@H]3O[C@@H](n4cc(C)c(=O)[nH]c4=O)C[C@@H]3O)[C@@H](COP(=O)(O)O[C@H]3C[C@H](n4cc(C)c(=O)[nH]c4=O)O[C@@H]3CO)O2)c(=O)nc1N`, the Tm in the assay with Nucleic Acid [1] was found to be 24 °C; in the assay with Nucleic Acid [2], 13 °C; in the assay with Nucleic Acid [3], 13 °C; in the assay with Nucleic Acid [4], 12 °C; in the assay on Nucleic Acid [5], 29 °C; in the assay on Nucleic Acid [6], 18 °C. Moreover, the Tm in the assay on Nucleic Acid [7] is 17 °C; in the assay on Nucleic Acid [8], 18 °C. Also, the ΔTm with Nucleic Acid [9] is 11 °C.
Regarding `Cc1cn([C@H]2C[C@H](OP(=O)(O)OC[C@H]3O[C@@H](n4cc(C)c(=O)[nH]c4=O)C[C@@H]3OP(=O)(O)OC[C@H]3O[C@@H](n4cc(C)c(N)nc4=O)C[C@@H]3OP(=O)(O)OC[C@H]3O[C@@H](n4cc(C)c(=O)[nH]c4=O)C[C@@H]3OP(=O)(O)OC[C@H]3O[C@@H](n4cc(C)c(N)nc4=O)C[C@@H]3OP(=O)(O)OC[C@H]3O[C@@H](n4cc(C)c(=O)[nH]c4=O)C[C@@H]3OP(=O)(O)OC[C@H]3O[C@@H](c4cn(-c5ccccc5)nn4)C[C@@H]3OP(=O)(O)OC[C@H]3O[C@@H](n4cc(C)c(=O)[nH]c4=O)C[C@@H]3OP(=O)(O)OC[C@H]3O[C@@H](n4cc(C)c(N)nc4=O)C[C@@H]3OP(=O)(O)OC[C@H]3O[C@@H](n4cc(C)c(=O)[nH]c4=O)C[C@@H]3OP(=O)(O)OC[C@H]3O[C@@H](n4cc(C)c(=O)[nH]c4=O)C[C@@H]3OP(=O)(O)OC[C@H]3O[C@@H](n4cc(C)c(=O)[nH]c4=O)C[C@@H]3OP(=O)(O)OC[C@H]3O[C@@H](n4cc(C)c(=O)[nH]c4=O)C[C@@H]3OP(=O)(O)OC[C@H]3O[C@@H](n4cc(C)c(=O)[nH]c4=O)C[C@@H]3O)[C@@H](COP(=O)(O)O[C@H]3C[C@H](n4cc(C)c(=O)[nH]c4=O)O[C@@H]3CO)O2)c(=O)nc1N`, the Tm was 25 °C in the assay on Nucleic Acid [1]; 17 °C in the assay on Nucleic Acid [2]; under 10 °C in the assay on Nucleic Acid [3]; under 10 °C with Nucleic Acid [4]; 29 °C with Nucleic Acid [5]; 23 °C with Nucleic Acid [6]. For the same molecule, the Tm with Nucleic Acid [7] was determined as 17 °C; with Nucleic Acid [8], 19 °C. Further, the ΔTm in the assay on Nucleic Acid [9] stood at 8 °C.
For the molecule `Cc1cn([C@H]2C[C@H](OP(=O)(O)OC[C@H]3O[C@@H](n4cc(C)c(=O)[nH]c4=O)C[C@@H]3OP(=O)(O)OC[C@H]3O[C@@H](n4cc(C)c(N)nc4=O)C[C@@H]3OP(=O)(O)OC[C@H]3O[C@@H](n4cc(C)c(=O)[nH]c4=O)C[C@@H]3OP(=O)(O)OC[C@H]3O[C@@H](n4cc(C)c(N)nc4=O)C[C@@H]3OP(=O)(O)OC[C@H]3O[C@@H](n4cc(C)c(=O)[nH]c4=O)C[C@@H]3OP(=O)(O)OC[C@H]3O[C@@H](c4cn(-c5ccc(C(=O)O)cc5)nn4)C[C@@H]3OP(=O)(O)OC[C@H]3O[C@@H](n4cc(C)c(=O)[nH]c4=O)C[C@@H]3OP(=O)(O)OC[C@H]3O[C@@H](n4cc(C)c(N)nc4=O)C[C@@H]3OP(=O)(O)OC[C@H]3O[C@@H](n4cc(C)c(=O)[nH]c4=O)C[C@@H]3OP(=O)(O)OC[C@H]3O[C@@H](n4cc(C)c(=O)[nH]c4=O)C[C@@H]3OP(=O)(O)OC[C@H]3O[C@@H](n4cc(C)c(=O)[nH]c4=O)C[C@@H]3OP(=O)(O)OC[C@H]3O[C@@H](n4cc(C)c(=O)[nH]c4=O)C[C@@H]3OP(=O)(O)OC[C@H]3O[C@@H](n4cc(C)c(=O)[nH]c4=O)C[C@@H]3O)[C@@H](COP(=O)(O)O[C@H]3C[C@H](n4cc(C)c(=O)[nH]c4=O)O[C@@H]3CO)O2)c(=O)nc1N`, the Tm is 21 °C in the assay on Nucleic Acid [1], under 10 °C in the assay with Nucleic Acid [2], under 10 °C in the assay with Nucleic Acid [3] and under 10 °C in the assay on Nucleic Acid [4]. In addition, in the assay with Nucleic Acid [9], the ΔTm amounted to 11 °C.
As to `Cc1cn([C@H]2C[C@H](OP(=O)(O)OC[C@H]3O[C@@H](n4cc(C)c(=O)[nH]c4=O)C[C@@H]3OP(=O)(O)OC[C@H]3O[C@@H](n4cc(C)c(N)nc4=O)C[C@@H]3OP(=O)(O)OC[C@H]3O[C@@H](n4cc(C)c(=O)[nH]c4=O)C[C@@H]3OP(=O)(O)OC[C@H]3O[C@@H](n4cc(C)c(N)nc4=O)C[C@@H]3OP(=O)(O)OC[C@H]3O[C@@H](n4cc(C)c(=O)[nH]c4=O)C[C@@H]3OP(=O)(O)OC[C@H]3O[C@@H](n4cc(C)c(=O)[nH]c4=O)C[C@@H]3OP(=O)(O)OC[C@H]3O[C@@H](n4cc(C)c(=O)[nH]c4=O)C[C@@H]3OP(=O)(O)OC[C@H]3O[C@@H](n4cc(C)c(N)nc4=O)C[C@@H]3OP(=O)(O)OC[C@H]3O[C@@H](n4cc(C)c(=O)[nH]c4=O)C[C@@H]3OP(=O)(O)OC[C@H]3O[C@@H](n4cc(C)c(=O)[nH]c4=O)C[C@@H]3OP(=O)(O)OC[C@H]3O[C@@H](n4cc(C)c(=O)[nH]c4=O)C[C@@H]3OP(=O)(O)OC[C@H]3O[C@@H](n4cc(C)c(=O)[nH]c4=O)C[C@@H]3OP(=O)(O)OC[C@H]3O[C@@H](n4cc(C)c(=O)[nH]c4=O)C[C@@H]3O)[C@@H](COP(=O)(O)O[C@H]3C[C@H](n4cc(C)c(=O)[nH]c4=O)O[C@@H]3CO)O2)c(=O)nc1N`, the Tm was determined as 25 °C with Nucleic Acid [1]; 17 °C in the assay with Nucleic Acid [2]; 20 °C in the assay on Nucleic Acid [3]; 44 °C with Nucleic Acid [4]; 28 °C in the assay on Nucleic Acid [5]; 21 °C with Nucleic Acid [6]. In addition, the Tm was 22 °C in the assay on Nucleic Acid [7] and 45 °C in the assay on Nucleic Acid [8].
For `Cc1cn([C@H]2C[C@H](OP(=O)(O)OC[C@H]3O[C@@H](n4cc(C)c(=O)[nH]c4=O)C[C@@H]3OP(=O)(O)OC[C@H]3O[C@@H](n4cc(C)c(N)nc4=O)C[C@@H]3OP(=O)(O)OC[C@H]3O[C@@H](n4cc(C)c(=O)[nH]c4=O)C[C@@H]3OP(=O)(O)OC[C@H]3O[C@@H](n4cc(C)c(N)nc4=O)C[C@@H]3OP(=O)(O)OC[C@H]3O[C@@H](n4cc(C)c(=O)[nH]c4=O)C[C@@H]3OP(=O)(O)OC[C@H]3O[C@@H](c4cn(Cc5ccccc5)nn4)C[C@@H]3OP(=O)(O)OC[C@H]3O[C@@H](n4cc(C)c(=O)[nH]c4=O)C[C@@H]3OP(=O)(O)OC[C@H]3O[C@@H](n4cc(C)c(N)nc4=O)C[C@@H]3OP(=O)(O)OC[C@H]3O[C@@H](n4cc(C)c(=O)[nH]c4=O)C[C@@H]3OP(=O)(O)OC[C@H]3O[C@@H](n4cc(C)c(=O)[nH]c4=O)C[C@@H]3OP(=O)(O)OC[C@H]3O[C@@H](n4cc(C)c(=O)[nH]c4=O)C[C@@H]3OP(=O)(O)OC[C@H]3O[C@@H](n4cc(C)c(=O)[nH]c4=O)C[C@@H]3OP(=O)(O)OC[C@H]3O[C@@H](n4cc(C)c(=O)[nH]c4=O)C[C@@H]3O)[C@@H](COP(=O)(O)O[C@H]3C[C@H](n4cc(C)c(=O)[nH]c4=O)O[C@@H]3CO)O2)c(=O)nc1N`, the Tm with Nucleic Acid [1] is 19 °C; in the assay on Nucleic Acid [2], 12 °C; in the assay with Nucleic Acid [3], under 10 °C; in the assay on Nucleic Acid [4] it was under 10 °C.
